Measurements: ChEMBL document CHEMBL4425109, “Optimization of Cyclic Plasmin Inhibitors: From Benzamidines to Benzylamines” (J Med Chem, 2016)

Assays:
[1] = biological target: Prothrombin (Bos taurus, UniProt P00735); assay: Inhibition of bovine thrombin using Tos-Gly-Pro-Arg-AMC as substrate by Dixon plot analysis
Summary of the method: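 Bovine thrombin at 31 pM in assay, KM 5.4 μM for the substrate. Run at room temperature in 50 mM Tris·HCl pH 8.0 with 154 mM NaCl. Fluorescence read at ex 355 / em 460 nm, reaction started by enzyme addition. Ki from Dixon plots, average of at least two measurements.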

[2] = biological target: Vitamin K-dependent protein C (Homo sapiens, UniProt P04070); assay: Inhibition of human activated Protein C using Mes-DArg-Pro-Arg-AMC as substrate by Dixon plot analysis
Sequence of Vitamin K-dependent protein C (P04070 43-197 limits assumed): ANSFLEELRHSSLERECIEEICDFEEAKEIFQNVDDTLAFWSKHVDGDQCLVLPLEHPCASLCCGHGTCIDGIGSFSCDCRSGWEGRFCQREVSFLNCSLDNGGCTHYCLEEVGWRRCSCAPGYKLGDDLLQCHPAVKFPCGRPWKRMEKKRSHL
Sequence of Vitamin K-dependent protein C (P04070 212-461 limits assumed): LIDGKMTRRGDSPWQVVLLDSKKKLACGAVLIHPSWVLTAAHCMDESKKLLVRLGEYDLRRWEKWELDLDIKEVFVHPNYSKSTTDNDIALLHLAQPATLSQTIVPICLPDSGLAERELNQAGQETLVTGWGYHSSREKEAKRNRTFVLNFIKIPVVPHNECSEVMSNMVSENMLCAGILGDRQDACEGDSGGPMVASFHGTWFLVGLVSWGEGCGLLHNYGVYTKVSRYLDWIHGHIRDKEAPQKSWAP
Summary of the method: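 Human aPC, 293 pM final. Run at room temperature in 50 mM Tris·HCl pH 8.0 with 154 mM NaCl. Substrate Mes-DArg-Pro-Arg-AMC, KM 26 μM. Fluorescence was read at ex 355 / em 460 nm, with reaction started by enzyme. Ki came from Dixon plots, mean of at least two measurements.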

[3] = biological target: Trypsin (Sus scrofa, UniProt P00761); assay: Inhibition of porcine trypsin using Mes-DArg-Gly-Arg-AMC as substrate by Dixon plot analysis
Sequence of Trypsin (Sus scrofa, UniProt P00761) (P00761 whole entry): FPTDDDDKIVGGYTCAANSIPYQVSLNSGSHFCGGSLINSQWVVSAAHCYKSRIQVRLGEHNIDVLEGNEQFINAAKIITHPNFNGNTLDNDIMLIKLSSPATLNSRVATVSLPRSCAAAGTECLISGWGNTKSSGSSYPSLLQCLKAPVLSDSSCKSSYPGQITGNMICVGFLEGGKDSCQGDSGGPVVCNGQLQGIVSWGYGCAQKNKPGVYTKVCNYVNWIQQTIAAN
Summary of the method: (§1)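 Porcine trypsin, 30 pM final, with substrate Mes-DArg-Gly-Arg-AMC (KM 8.3 μM). Buffer was 50 mM Tris·HCl pH 8.0 containing 154 mM NaCl, at room temperature. Reaction was started by enzyme and fluorescence read at ex 355 / em 460 nm. Ki was obtained from Dixon plots, mean of at least two measurements.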

[4] = biological target: T1, Plasminogen (Homo sapiens, UniProt P00747); assay: Inhibition of human plasmin using Mes-DSer(Bzl)-Phe-Arg-AMC as substrate by Dixon plot analysis
Target sequence in this assay (P00747 97-580 limits assumed): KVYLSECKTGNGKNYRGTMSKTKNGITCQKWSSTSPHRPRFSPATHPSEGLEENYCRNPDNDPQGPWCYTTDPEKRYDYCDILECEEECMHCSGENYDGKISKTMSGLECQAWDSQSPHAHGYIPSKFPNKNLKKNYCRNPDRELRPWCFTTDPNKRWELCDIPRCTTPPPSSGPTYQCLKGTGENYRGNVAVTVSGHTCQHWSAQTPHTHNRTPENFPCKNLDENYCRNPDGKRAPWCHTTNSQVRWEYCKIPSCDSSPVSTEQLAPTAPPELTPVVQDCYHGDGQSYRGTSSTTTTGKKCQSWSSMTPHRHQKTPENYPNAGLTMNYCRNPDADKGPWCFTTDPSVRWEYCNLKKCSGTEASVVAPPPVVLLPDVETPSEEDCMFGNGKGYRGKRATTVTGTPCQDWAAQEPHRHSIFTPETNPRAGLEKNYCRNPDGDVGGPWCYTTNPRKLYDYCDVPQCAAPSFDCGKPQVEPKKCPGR
Target sequence in this assay (P00747 581-810 limits assumed): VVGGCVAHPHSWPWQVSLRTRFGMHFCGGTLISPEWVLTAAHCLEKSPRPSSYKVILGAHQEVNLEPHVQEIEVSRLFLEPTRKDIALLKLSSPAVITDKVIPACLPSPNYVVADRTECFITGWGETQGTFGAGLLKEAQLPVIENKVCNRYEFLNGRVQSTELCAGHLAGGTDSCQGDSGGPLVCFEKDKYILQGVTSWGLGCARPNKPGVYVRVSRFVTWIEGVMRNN

[5] = biological target: Coagulation factor X (Homo sapiens, UniProt P00742); assay: Inhibition of human f10a using Mes-DArg-Pro-Arg-AMC as substrate by Dixon plot analysis
Sequence of Coagulation factor X (P00742 41-179 limits assumed): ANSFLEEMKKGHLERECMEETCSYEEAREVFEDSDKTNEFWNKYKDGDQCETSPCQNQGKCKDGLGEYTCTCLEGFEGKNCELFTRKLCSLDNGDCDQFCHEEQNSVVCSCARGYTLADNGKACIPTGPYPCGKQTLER
Sequence of Coagulation factor X (P00742 235-488 limits assumed): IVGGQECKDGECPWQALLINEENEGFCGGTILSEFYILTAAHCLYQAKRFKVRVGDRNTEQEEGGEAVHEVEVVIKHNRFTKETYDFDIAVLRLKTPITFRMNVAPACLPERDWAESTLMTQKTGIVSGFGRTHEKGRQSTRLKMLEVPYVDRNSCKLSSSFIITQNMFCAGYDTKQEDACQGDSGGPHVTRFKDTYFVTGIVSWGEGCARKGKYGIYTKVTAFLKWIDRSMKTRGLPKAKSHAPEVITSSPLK
Summary of the method: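 Human factor Xa, 97 pM in assay, in 50 mM Tris·HCl pH 8.0 with 154 mM NaCl at room temperature. Fluorogenic substrate Mes-DArg-Pro-Arg-AMC (KM 28 μM), read at ex 355 / em 460 nm after starting with enzyme. Ki was taken from Dixon plots and averaged over at least two measurements.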

[6] = biological target: Plasma kallikrein (Homo sapiens, UniProt P03952); assay: Inhibition of human plasma kallikrein using Mes-DArg-Pro-Arg-AMC as substrate by Dixon plot analysis
Sequence of Plasma kallikrein (P03952 20-390 limits assumed): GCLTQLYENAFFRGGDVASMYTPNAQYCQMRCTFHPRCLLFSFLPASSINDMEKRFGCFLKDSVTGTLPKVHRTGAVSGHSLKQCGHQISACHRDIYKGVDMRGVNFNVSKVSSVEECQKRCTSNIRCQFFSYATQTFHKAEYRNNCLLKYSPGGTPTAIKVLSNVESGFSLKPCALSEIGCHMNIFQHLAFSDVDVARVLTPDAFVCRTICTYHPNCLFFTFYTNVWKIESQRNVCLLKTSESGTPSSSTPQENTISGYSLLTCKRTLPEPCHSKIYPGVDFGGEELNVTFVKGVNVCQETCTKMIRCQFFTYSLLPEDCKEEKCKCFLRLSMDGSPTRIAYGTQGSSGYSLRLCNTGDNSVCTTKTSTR
Sequence of Plasma kallikrein (P03952 391-638 limits assumed): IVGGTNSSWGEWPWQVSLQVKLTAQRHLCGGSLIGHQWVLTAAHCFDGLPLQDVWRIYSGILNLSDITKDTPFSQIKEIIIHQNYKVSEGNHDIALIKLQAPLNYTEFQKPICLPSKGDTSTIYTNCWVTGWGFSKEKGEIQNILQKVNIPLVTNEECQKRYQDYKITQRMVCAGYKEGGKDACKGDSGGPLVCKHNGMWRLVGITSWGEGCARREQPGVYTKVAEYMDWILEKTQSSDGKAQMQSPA
Summary of the method: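 Human plasma kallikrein (112 pM final) was assayed at room temperature in Tris·HCl 50 mM pH 8.0 with NaCl 154 mM. Mes-DArg-Pro-Arg-AMC served as substrate (KM 39 μM). Fluorescence was read at ex 355 / em 460 nm, with reactions started by enzyme.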

[7] = tested on: Plasma; assay: Antifibrinolytic activity in human plasma assessed as inhibition of tPA-induced plasmin formation after 40 mins; format: functional, cell-free
Summary of the method: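 Citrated human plasma at 37 °C with CaCl2 (12.5 mM in assay), tissue factor (stock 1/500 in assay) and tPA (12.3 nM in assay). Inhibitor dilutions, from 10 mM DMSO stocks diluted in 0.9% NaCl, were preincubated 5 min at 37 °C with these reagents, then started with prewarmed plasma. OD405 was read over 40 min.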

[8] = biological target: T1, Plasminogen; assay: Binding affinity to human plasmin assessed as slow binding constant in presence of Mes-DArg-Phe-Arg-AMC after 20 mins by Dixon plot analysis
Target sequence in this assay (P00747 97-580 limits assumed): as the sequence (P00747 97-580 limits assumed) above
Target sequence in this assay (P00747 581-810 limits assumed): as the sequence (P00747 581-810 limits assumed) above

[9] = biological target: T1, Plasminogen; assay: Inhibition of human plasmin
Target sequence in this assay (P00747 whole entry, looked up): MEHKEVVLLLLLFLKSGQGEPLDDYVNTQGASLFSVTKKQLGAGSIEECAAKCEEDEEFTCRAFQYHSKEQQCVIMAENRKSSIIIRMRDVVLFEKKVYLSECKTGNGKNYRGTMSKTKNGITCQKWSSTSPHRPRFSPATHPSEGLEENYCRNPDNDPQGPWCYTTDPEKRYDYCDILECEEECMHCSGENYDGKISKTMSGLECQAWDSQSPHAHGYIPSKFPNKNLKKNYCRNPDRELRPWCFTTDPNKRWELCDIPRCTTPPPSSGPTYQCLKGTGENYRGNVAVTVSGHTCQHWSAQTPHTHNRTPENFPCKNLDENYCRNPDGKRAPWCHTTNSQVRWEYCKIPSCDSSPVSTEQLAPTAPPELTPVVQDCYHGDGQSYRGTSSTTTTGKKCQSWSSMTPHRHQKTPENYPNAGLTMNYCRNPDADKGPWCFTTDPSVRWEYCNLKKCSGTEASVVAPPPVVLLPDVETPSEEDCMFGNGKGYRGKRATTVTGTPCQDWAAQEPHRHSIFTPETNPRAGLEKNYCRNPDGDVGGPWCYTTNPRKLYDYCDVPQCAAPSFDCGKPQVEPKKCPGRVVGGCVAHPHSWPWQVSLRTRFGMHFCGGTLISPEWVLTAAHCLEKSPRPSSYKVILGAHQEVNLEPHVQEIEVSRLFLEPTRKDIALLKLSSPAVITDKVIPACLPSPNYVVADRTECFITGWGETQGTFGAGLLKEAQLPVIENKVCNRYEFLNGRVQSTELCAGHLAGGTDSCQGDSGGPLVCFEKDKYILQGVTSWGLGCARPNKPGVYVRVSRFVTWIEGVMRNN

[10] = tested on: Plasma; assay: Potency index, ratio of aprotinin IC50 to compound IC50 for inhibition of tPA-induced plasmin formation in human plasma; format: functional
[11] = tested on: Plasma; assay: Inhibition of TF/Ca2+-induced clotting in human plasma at 10 to 200 nM after 40 mins; format: cell-free; conditions: 0.2 µM
Summary of the method: (§2)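 Clotting was triggered in citrated human plasma at 37 °C by tissue factor (stock 1/500 in assay) plus CaCl2 (12.5 mM in assay), with tPA 12.3 nM present. Inhibitor was tested at 10–200 nM after 5 min preincubation of reagents at 37 °C. Clot formation was followed as the rapid initial OD405 rise to a plateau, read over 40 min.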

[12] = tested on: Plasma; assay: Inhibition of TF/Ca2+-induced clotting in human plasma after 40 mins; format: cell-free; summary of the method: as §2
[13] = biological target: Trypsin (Homo sapiens, UniProt P07477+P07478+P35030); assay: Inhibition of trypsin (unknown origin); format: protein assay; summary of the method: as §1

Compound	Ki [1] [µM]	Ki [2] [µM]	Ki [3] [µM]	Ki [4] [nM]	Ki [5] [µM]	Ki [6] [µM]	IC50 [7] [µM]	Ki [8] [µM]	Ki [9] [µM]	Ratio IC50 [10]	Activity [11]	Activity [12]	Ki [13] [µM]
CCCCS(=O)(=O)N[C@@H]1Cc2ccc(cc2)NC(=O)CCN2CCN(CCC(=O)Nc3ccc(cc3)C[C@@H](C(=O)NCc3ccc(C(=N)N)cc3)NC1=O)CC2	14.1	4.28	0.0137	0.45	34.4	0.701	–	–	–	–	–	–	–
N=C(N)c1ccc(CNC(=O)[C@@H]2Cc3ccc(cc3)NC(=O)CN3CCN(CC3)CC(=O)Nc3ccc(cc3)C[C@@H](NS(=O)(=O)NC3CCCCC3)C(=O)N2)cc1	15.8	> 30	0.136	–	–	–	0.053	0.00042	–	–	–	–	–
CC(C)(C)OC[C@@H](NS(=O)(=O)c1ccccc1)C(=O)NCC(=O)NCc1ccc(C(=N)N)cc1	–	–	–	–	–	–	–	–	24	–	–	–	–
N=C(N)c1ccc(CNC(=O)[C@@H]2Cc3ccc(cc3)NC(=O)CN3CCN(CC3)CC(=O)Nc3ccc(cc3)C[C@@H](NS(=O)(=O)c3ccccc3)C(=O)N2)cc1	20.7	> 30	0.501	0.51	> 15	0.54	–	–	–	–	–	–	–
N=C(N)c1ccc(CNC(=O)[C@@H]2Cc3ccc(cc3)NC(=O)CCN3CCN(CCC(=O)Nc4ccc(cc4)C[C@@H](NC(=O)OCc4ccccc4)C(=O)N2)CC3)cc1	–	46.5	0.103	–	–	–	–	–	–	–	–	–	–
NCc1ccc(CNC(=O)[C@@H]2Cc3ccc(cc3)NC(=O)CCN3CCN(CCC(=O)Nc4ccc(cc4)C[C@@H](NS(=O)(=O)c4ccccc4)C(=O)N2)CC3)cc1.O=C(O)C(F)(F)F.O=C(O)C(F)(F)F.O=C(O)C(F)(F)F	36.9	> 100	1.54	0.56	> 100	48.7	0.081	0.00054	–	3	Non-Toxic	–	–
CN(C)S(=O)(=O)N[C@@H]1Cc2ccc(cc2)NC(=O)CN2CCN(CC2)CC(=O)Nc2ccc(cc2)C[C@@H](C(=O)NCc2ccc(C(=N)N)cc2)NC1=O	–	74.7	–	–	–	–	–	–	–	–	–	–	–
N=C(N)c1ccc(CNC(=O)[C@@H]2Cc3ccc(cc3)NC(=O)CCN3CCN(CCC(=O)Nc4ccc(cc4)C[C@@H](NC(=O)Cc4ccccc4)C(=O)N2)CC3)cc1	–	96.5	–	–	–	–	–	–	–	–	–	–	–
N=C(N)c1ccc(CNC(=O)[C@@H]2Cc3ccc(cc3)NC(=O)CCN3CCN(CCC(=O)Nc4ccc(cc4)C[C@@H](NC(=O)CCCc4ccccc4)C(=O)N2)CC3)cc1	0.712	39.7	1	22.7	11.5	10.5	–	–	–	–	–	–	–
NCc1ccc(CNC(=O)[C@@H]2Cc3ccc(cc3)NC(=O)CCN3CCN(CCC(=O)Nc4ccc(cc4)C[C@@H](NS(=O)(=O)Cc4ccccc4)C(=O)N2)CC3)cc1	–	32	0.156	1.2	–	–	–	–	–	–	–	–	–
N=C(N)c1ccc(CNC(=O)[C@@H]2Cc3ccc(cc3)NC(=O)CCN3CCN(CCC(=O)Nc4ccc(cc4)C[C@@H](NS(=O)(=O)NC4CCCCC4)C(=O)N2)CC3)cc1	–	17	0.021	0.13	–	–	0.055	0.00015	–	–	–	–	–
NCCCCNC(=O)[C@@H]1Cc2ccc(cc2)NC(=O)CCN2CCN(CCC(=O)Nc3ccc(cc3)C[C@@H](NS(=O)(=O)NC3CCCCC3)C(=O)N1)CC2	21.9	85.9	6.2	50.6	39.5	64.4	–	–	–	–	–	–	–
N=C(N)c1ccc(CNC(=O)[C@@H]2Cc3ccc(cc3)NC(=O)CCN3CCN(CCC(=O)Nc4ccc(cc4)C[C@@H](N)C(=O)N2)CC3)cc1	–	106	–	–	–	–	–	–	–	–	–	–	–
NCc1ccc(CNC(=O)[C@@H]2Cc3ccc(cc3)NC(=O)CCN3CCN(CCC(=O)Nc4ccc(cc4)C[C@@H](NS(=O)(=O)NC4CCCCC4)C(=O)N2)CC3)cc1	7.13	> 100	0.351	0.52	> 100	43.2	0.1	0.00043	–	–	–	–	–
N=C(N)c1ccc(CNC(=O)[C@@H]2Cc3ccc(cc3)NC(=O)CCN3CCN(CCC(=O)Nc4ccc(cc4)C[C@@H](NS(=O)(=O)c4ccccc4)C(=O)N2)CC3)cc1	42.7	> 13	0.062	0.07	> 13	0.8	–	–	–	–	–	–	–
N=C(N)c1ccc(CNC(=O)[C@@H]2Cc3ccc(cc3)NC(=O)CN3CCN(CC3)CC(=O)Nc3ccc(cc3)C[C@@H](NC(=O)CCc3ccccc3)C(=O)N2)cc1	8.79	42	1.43	61.1	20.6	8.25	–	–	–	–	–	–	–
N=C(N)c1ccc(CNC(=O)[C@@H]2Cc3ccc(cc3)NC(=O)CN3CCN(CC3)CC(=O)Nc3ccc(cc3)C[C@@H](N)C(=O)N2)cc1	173	130	–	66.3	114	9.09	–	–	–	–	–	–	–
N=C(N)c1ccc(CNC(=O)[C@@H]2Cc3ccc(cc3)NC(=O)CCN3CCN(CCC(=O)Nc4ccc(cc4)C[C@@H](NC(=O)CCc4ccccc4)C(=O)N2)CC3)cc1	0.199	28	0.757	3.93	16.1	7.41	–	–	–	–	–	–	–
CC(C)(C)OC[C@@H](NS(=O)(=O)Cc1ccccc1)C(=O)NCC(=O)NCc1ccc(C(=N)N)cc1	–	–	–	–	–	–	–	–	7.7	–	–	–	–
COC(=O)N[C@@H]1Cc2ccc(cc2)NC(=O)CCN2CCN(CCC(=O)Nc3ccc(cc3)C[C@@H](C(=O)NCc3ccc(C(=N)N)cc3)NC1=O)CC2	15.3	51.5	0.109	0.77	50.7	7.25	–	0.00085	–	–	–	–	–
N=C(N)c1ccc(CNC(=O)[C@@H]2Cc3ccc(cc3)NC(=O)CN3CCN(CC3)CC(=O)Nc3ccc(cc3)C[C@@H](NC(=O)OCc3ccccc3)C(=O)N2)cc1	–	93.4	–	5.2	–	–	–	–	–	–	–	–	–
CC(C)(C)OC(=O)N[C@@H]1Cc2ccc(cc2)NC(=O)CCN2CCN(CCC(=O)Nc3ccc(cc3)C[C@@H](C(=O)NCc3ccc(CN)cc3)NC1=O)CC2	15.6	> 100	3.15	19.7	> 100	> 100	–	–	–	–	–	–	–
N=C(N)c1ccc(CNC(=O)[C@H](Cc2cccc(CN)c2)NC(=O)[C@@H](CCCc2ccccc2)NS(=O)(=O)Cc2cccc(C(=O)O)c2)cc1	–	–	–	–	–	–	–	–	–	–	–	Toxic	0.0036
N=C(N)c1ccc(CNC(=O)[C@@H]2Cc3ccc(cc3)NC(=O)CCN3CCN(CCC(=O)Nc4ccc(cc4)C[C@@H](NC=O)C(=O)N2)CC3)cc1	> 100	62.9	0.561	2.69	> 100	3.87	–	–	–	–	–	–	–
N=C(N)c1ccc(CNC(=O)[C@@H]2Cc3ccc(cc3)NC(=O)CN3CCN(CC3)CC(=O)Nc3ccc(cc3)C[C@@H](NC(=O)CCCc3ccccc3)C(=O)N2)cc1	8.78	47.1	1.9	75.3	20.5	12.6	–	–	–	–	–	–	–
N=C(N)NCCCCNC(=O)[C@@H]1Cc2ccc(cc2)NC(=O)CCN2CCN(CCC(=O)Nc3ccc(cc3)C[C@@H](NS(=O)(=O)NC3CCCCC3)C(=O)N1)CC2	1.71	49.3	0.59	3.7	28.9	10.4	–	–	–	–	–	–	–
N=C(N)c1ccc(CNC(=O)[C@@H]2Cc3ccc(cc3)NC(=O)CN3CCN(CC3)CC(=O)Nc3ccc(cc3)C[C@@H](NC(=O)Cc3ccccc3)C(=O)N2)cc1	72.2	212	–	81.3	202	7.27	–	–	–	–	–	–	–
